Assay results published in ChEMBL document CHEMBL1142371, “Synthesis and biological evaluation of imidazol-2-one derivatives as potential antitumor agents” (Bioorg Med Chem, 2008).

Legend:
[1] = tested on: HL-60; assay: Cytotoxicity against human HL60 cells after 48 hrs by MTT assay; type: functional, cell-based; conditions: HL-60, 48 h
Method in brief: (§1)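 MTT read-out after 48 h drug exposure; MTT then added for a further 4 h at 37 °C, formazan dissolved in DMSO, absorbance at 570 nm. Triplicate wells in three independent experiments; IC50 = concentration giving 50% inhibition of cell viability, values are means of three experiments.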

[2] = Cytotoxicity against multidrug-resistant human K562R cells after 48 hrs by MTT assay; type: functional, cell-based; conditions: K-562R; method in brief: as §1
[3] = tested on: PC-3; assay: Cytotoxicity against human PC3 cells after 48 hrs by MTT assay; type: functional, cell-based; conditions: PC-3, 48 h; method in brief: as §1
[4] = Cytotoxicity against human ECA109 cells after 48 hrs by MTT assay; type: functional, cell-based; conditions: ECa-109, 48 h; method in brief: as §1
[5] = tested on: A549; assay: Cytotoxicity against human A549 cells after 48 hrs by MTT assay; type: functional, cell-based; conditions: A549, 48 h; method in brief: as §1
[6] = tested on: K562; assay: Cytotoxicity against human K562 cells after 48 hrs by MTT assay; type: functional, cell-based; conditions: K562, 48 h; method in brief: as §1
[7] = tested on: MCF7; assay: Cytotoxicity against human MCF7 cells after 48 hrs by MTT assay; type: functional, cell-based; conditions: MCF7, 48 h; method in brief: as §1
[8] = tested on: Bel-7402; assay: Cytotoxicity against human BEL-7402 cells after 48 hrs by MTT assay; type: functional, cell-based; conditions: Bel-7402, 48 h; method in brief: as §1
[9] = tested on: CCRF S-180; assay: Antitumor activity in mouse xenografted with S180 cells assessed as inhibition of tumor growth at 15 mg/kg/day, im after 10 days; type: functional; conditions: CCRF S-180, im, 240 h, route intramuscular
Method in brief: (§2)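 S-180 or H-22 cells expanded in mice for 10 days, then 2.5 × 10⁶ viable tumor cells per mouse injected subcutaneously into the armpit of female mice (9 per treated group, 18 negative controls). Compound given im once daily for 10 consecutive days; saline negative control, cyclophosphamide 30.0 mg/kg ip positive control. Tumors excised and weighed on day 10; inhibition rate = (C − T)/C × 100 from mean tumor weights.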

[10] = tested on: Mus musculus; assay: Effect on body weight in mouse bearing H22 cells at 5 mg/kg/day, im after 10 days; type: functional; conditions: route intramuscular
Method in brief: (§3)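 Female tumor-bearing mice (S-180 or H-22, 2.5 × 10⁶ cells subcutaneously in armpit) dosed im once daily for 10 consecutive days; saline negative control. Initial and end body weights recorded per group.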

[11] = tested on: Mus musculus; assay: Effect on body weight in mouse bearing H22 cells at 20 mg/kg/day, im after 10 days; type: functional; conditions: route intramuscular; method in brief: as §3
[12] = tested on: K562; assay: Cell cycle arrest in human K562 cells assessed as accumulation at G2/M phase at 0.01 uM after 48 hrs by flow cytometry; type: functional
Method in brief: (§4)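 K562 cells in exponential growth exposed 48 h to 0–1 µM compound. Cells washed twice in PBS, fixed in 70% ethanol at −20 °C, RNase-treated 1 h at 37 °C, stained with propidium iodide 30 min at 4 °C. DNA content by flow cytometry gives cell-cycle phase distribution and apoptotic fraction.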

[13] = tested on: K562; assay: Cell cycle arrest in human K562 cells assessed as accumulation at S phase at 0.01 uM after 48 hrs by flow cytometry; type: functional; method in brief: as §4
[14] = tested on: K562; assay: Induction of apoptosis in human K562 cells at 0.1 uM after 48 hrs by flow cytometry; type: functional; method in brief: as §4
[15] = tested on: K562; assay: Induction of apoptosis in human K562 cells at 1 uM after 48 hrs by flow cytometry; type: functional; method in brief: as §4
[16] = tested on: Mus musculus; assay: Effect on body weight in mouse bearing S180 cells at 15 mg/kg/day, im after 10 days; type: functional, CCRF S-180; conditions: route intramuscular; method in brief: as §3
[17] = tested on: Mus musculus; assay: Antitumor activity in mouse xenografted with H22 cells assessed as inhibition of tumor growth at 5 mg/kg/day, im after 10 days; type: functional; conditions: 240 h, route intramuscular; method in brief: as §2
[18] = tested on: Mus musculus; assay: Antitumor activity in mouse xenografted with H22 cells assessed as inhibition of tumor growth at 20 mg/kg/day, im after 10 days; type: functional; conditions: 240 h, route intramuscular; method in brief: as §2
[19] = tested on: CCRF S-180; assay: animal or person; conditions: Mus musculus, CCRF S-180, ip, 240 h, read-out: Inhibition
[20] = tested on: H22; assay: animal or person; conditions: Mus musculus, H22, ip, 240 h, read-out: Inhibition

## COc1ccc(-c2c[nH]c(=O)n2-c2cc(OC)c(OC)c(OC)c2)cc1
[1]
  IC50: 19.8 µM
[2]
  IC50: > 50 µM
[3]
  IC50: > 50 µM
[4]
  IC50: > 50 µM
[5]
  IC50: > 50 µM

## COc1ccc(-c2cn(C(C)=O)c(=O)n2-c2cc(OC)c(OC)c(OC)c2)cc1OC
[1]
  IC50: 12.2 µM
[6]
  IC50: 43.4 µM
[2]
  IC50: > 50 µM
[3]
  IC50: > 50 µM
[7]
  IC50: > 50 µM
[4]
  IC50: > 50 µM
[8]
  IC50: > 50 µM
[5]
  IC50: > 50 µM

## COc1ccc(-c2cn(C(=O)Nc3cc(OC)c(OC)c(OC)c3)c(=O)n2-c2cc(OC)c(OC)c(OC)c2)cc1OC
[1]
  IC50: 6.5 µM
[6]
  IC50: > 50 µM
[2]
  IC50: > 50 µM
[3]
  IC50: > 50 µM
[7]
  IC50: > 50 µM
[4]
  IC50: > 50 µM
[8]
  IC50: > 50 µM
[5]
  IC50: > 50 µM

## COc1ccc(-c2cn(C(=O)Nc3cc(OC)c(OC)c(OC)c3)c(=O)n2-c2cc(OC)c(OC)c(OC)c2)cc1[N+](=O)[O-]
[1]
  IC50: 19.7 µM
[6]
  IC50: 7.2 µM
[2]
  IC50: > 50 µM
[3]
  IC50: > 50 µM
[4]
  IC50: > 50 µM
[5]
  IC50: > 50 µM

## COc1ccc(-c2cn(C(C)=O)c(=O)n2-c2cc(OC)c(OC)c(OC)c2)cc1[N+](=O)[O-]
[1]
  IC50: 5.6 µM
[6]
  IC50: > 50 µM
[2]
  IC50: > 50 µM
[3]
  IC50: 30.3 µM
[7]
  IC50: > 50 µM
[4]
  IC50: 30.8 µM
[8]
  IC50: 35.7 µM
[5]
  IC50: 40.9 µM

## COc1ccc(-c2cn(C(=O)Nc3cc(OC)c(OC)c(OC)c3)c(=O)n2-c2cc(OC)c(OC)c(OC)c2)cc1O
[1]
  IC50: 15.4 µM
[6]
  IC50: > 50 µM
[2]
  IC50: > 50 µM
[3]
  IC50: > 50 µM
[4]
  IC50: > 50 µM
[5]
  IC50: > 50 µM

## COc1cc(-n2c(-c3ccccc3)cn(C(C)=O)c2=O)cc(OC)c1OC
[1]
  IC50: 5.6 µM
[6]
  IC50: > 50 µM
[2]
  IC50: 9.6 µM
[3]
  IC50: > 50 µM
[7]
  IC50: > 50 µM
[4]
  IC50: > 50 µM
[8]
  IC50: > 50 µM
[5]
  IC50: > 50 µM

## COc1ccc(-c2cn(C(=O)Nc3cc(OC)c(OC)c(OC)c3)c(=O)n2-c2cc(OC)c(OC)c(OC)c2)cc1
[1]
  IC50: 5.4 µM
[6]
  IC50: 3.8 µM
[2]
  IC50: 3.5 µM
[3]
  IC50: 49.7 µM
[7]
  IC50: > 50 µM
[4]
  IC50: > 50 µM
[8]
  IC50: > 50 µM
[5]
  IC50: > 50 µM

## COc1ccc(-c2c[nH]c(=O)n2-c2cc(OC)c(OC)c(OC)c2)cc1N
[1]
  IC50: 10.3 µM
[6]
  IC50: 49.2 µM
[2]
  IC50: > 50 µM
[3]
  IC50: 49.8 µM
[7]
  IC50: > 50 µM
[4]
  IC50: > 50 µM
[8]
  IC50: > 50 µM
[5]
  IC50: > 50 µM

## COc1cc(-n2c(-c3ccc([N+](=O)[O-])cc3)cn(C(C)=O)c2=O)cc(OC)c1OC
[1]
  IC50: 7.2 µM
[6]
  IC50: 26.6 µM
[2]
  IC50: 49.6 µM
[3]
  IC50: 32.9 µM
[7]
  IC50: > 50 µM
[4]
  IC50: > 50 µM
[8]
  IC50: > 50 µM
[5]
  IC50: 49.6 µM

## COc1cc(-n2c(-c3ccc(F)cc3F)cn(C(C)=O)c2=O)cc(OC)c1OC
[1]
  IC50: 7.6 µM
[6]
  IC50: > 50 µM
[2]
  IC50: > 50 µM
[3]
  IC50: 34.3 µM
[7]
  IC50: 49.3 µM
[4]
  IC50: > 50 µM
[8]
  IC50: 36.2 µM
[5]
  IC50: 24.1 µM

## COc1ccc(-c2cn(C(=O)Nc3cc(OC)c(OC)c(OC)c3)c(=O)n2-c2cc(OC)c(OC)c(OC)c2)cc1N
[1]
  IC50: 3.1 µM
[6]
  IC50: 5.8 µM
[2]
  IC50: 9.4 µM
[3]
  IC50: 10 µM
[7]
  IC50: > 50 µM
[4]
  IC50: > 50 µM
[8]
  IC50: 10.1 µM
[5]
  IC50: 11.1 µM

## COc1cc(-n2c(-c3ccc(Cl)cc3)cn(C(C)=O)c2=O)cc(OC)c1OC
[1]
  IC50: 4.9 µM
[6]
  IC50: > 50 µM
[4]
  IC50: > 50 µM
[5]
  IC50: > 50 µM

## COc1ccc(-c2c[nH]c(=O)n2-c2cc(OC)c(OC)c(OC)c2)cc1OC
[1]
  IC50: 38.8 µM
[2]
  IC50: > 50 µM
[3]
  IC50: > 50 µM
[4]
  IC50: > 50 µM
[5]
  IC50: > 50 µM

## COc1cc(-n2c(-c3ccc(O)cc3)c[nH]c2=O)cc(OC)c1OC
[1]
  IC50: 20 µM
[6]
  IC50: > 50 µM
[2]
  IC50: > 50 µM
[3]
  IC50: 30.2 µM
[7]
  IC50: > 50 µM
[4]
  IC50: > 50 µM
[8]
  IC50: > 50 µM
[5]
  IC50: > 50 µM

## COc1ccc(-c2c[nH]c(=O)n2-c2cc(OC)c(OC)c(OC)c2)cc1[N+](=O)[O-]
[1]
  IC50: 14.3 µM
[2]
  IC50: > 50 µM
[3]
  IC50: > 50 µM
[4]
  IC50: > 50 µM
[5]
  IC50: > 50 µM

## COc1cc(-n2c(-c3ccc(Br)cc3)cn(C(C)=O)c2=O)cc(OC)c1OC
[9]
  inhibition in vivo at 15 mg/kg/day: 55.3%
[10]
  Activity: 26.8 g
[11]
  Activity: 27.6 g
[1]
  IC50: 0.2 µM
[6]
  IC50: 1 µM
[2]
  IC50: 0.9 µM
[3]
  IC50: 3.1 µM
[7]
  IC50: 10.6 µM
[4]
  IC50: 3.8 µM
[8]
  IC50: 1.2 µM
[12]
  Activity: 31%
[13]
  Activity: 54%
[14]
  Activity: 45.6%
[15]
  Activity: 78.6%
[16]
  Activity: 35.1 g
[17]
  inhibition in vivo at 5 mg/kg/day: 29.4%
[18]
  inhibition in vivo at 20 mg/kg/day: 55.5%
[5]
  IC50: 1.3 µM

## COc1ccc(-c2cn(C(C)=O)c(=O)n2-c2cc(OC)c(OC)c(OC)c2)cc1
[1]
  IC50: 5.5 µM
[6]
  IC50: 0.2 µM
[2]
  IC50: 9.5 µM
[3]
  IC50: 19.7 µM
[7]
  IC50: > 50 µM
[4]
  IC50: > 50 µM
[8]
  IC50: 9.5 µM
[5]
  IC50: 17.8 µM

## COc1cc(NC(=O)n2cc(-c3ccc(O)cc3)n(-c3cc(OC)c(OC)c(OC)c3)c2=O)cc(OC)c1OC
[1]
  IC50: 6.3 µM
[6]
  IC50: 10.4 µM
[2]
  IC50: > 50 µM
[3]
  IC50: 3 µM
[7]
  IC50: > 50 µM
[4]
  IC50: > 50 µM
[8]
  IC50: > 50 µM
[5]
  IC50: 2.5 µM

## COc1ccc(-c2cn(C(C)=O)c(=O)n2-c2cc(OC)c(OC)c(OC)c2)cc1N
[1]
  IC50: 0.4 µM
[6]
  IC50: 0.5 µM
[2]
  IC50: 49.3 µM
[3]
  IC50: 21.4 µM
[7]
  IC50: 43.4 µM
[4]
  IC50: > 50 µM
[8]
  IC50: 0.6 µM
[5]
  IC50: 1.1 µM

## O=P1(N(CCCl)CCCl)NCCCO1 (centres undefined) [CYCLOPHOSPHAMIDE ANHYDROUS]
[19]
  inhibition in vivo at 30 mg/kg/day: 63.5%
[20]
  inhibition in vivo at 30 mg/kg/day: 36.2%

## CC(=O)O[C@@]12CO[C@@H]1C[C@H](O)[C@@]1(C)C(=O)[C@H](O)C3=C(C)[C@@H](OC(=O)[C@H](O)[C@@H](NC(=O)OC(C)(C)C)c4ccccc4)C[C@@](O)([C@@H](OC(=O)c4ccccc4)[C@H]21)C3(C)C [DOCETAXEL]
[6]
  IC50: 8.5 µM
[3]
  IC50: 54.8 µM
[7]
  IC50: 4 µM
[5]
  IC50: 1.7 µM
